Test results taken from the array DNA melting data of Ke et al. (doi:10.1101/2024.01.08.574731).

Tests used:
[1] = melting temperature; fluorescence melt of hairpins on a sequencing array, two-state fit, raised by 9.35 °C to match UV melts; conditions: sodium 0.088 M
In short: (§1)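 To match UV melts, fitted temperatures were raised by 9.35 °C. These fits were bootstrapped two-state models that gave melting temperature and folding enthalpy, combined by inverse variance over four replicates. The input was normalised Cy3 fluorescence of library hairpins with annealed Cy3 and quencher oligos on a sequenced MiSeq flow cell, imaged in 50 mM Na-HEPES pH 8.0, 25 mM NaCl in 2.5 °C steps up to 60 °C.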

[2] = folding enthalpy; higher = less favourable; fluorescence melt of hairpins on a sequencing array, two-state fit; conditions: sodium 0.088 M
In short: as §1

Sequence	Tm [1] [°C]	folding enthalpy [2] [kcal/mol]
GTTTTTTCGAAAGAAAAC (((..(((....))))))	32.1	-19.7
GCGGAGCGAAAGCTCTGC ((.((((....)))).))	68	-35.8
GTGCCTCCGAAAGGACAC (((..(((....))))))	52.4	-8.63
GACAATGGAAACATCGTC (((.(((....))).)))	32.5	-26.4
GGACACGAAAGTGCGTCC ((((((....)))..)))	40.5	-18.2
CCGTTGAAAAACGG (((((....)))))	54.3	-19.9
GAGTGAGGAAACTCGCTC (((.(((....))).)))	50.6	-49.6
GGCCGGGGAAACTCGGCC (((((.(....).)))))	68.4	-40
GTGCAGCGAAAGCTCCAC (((.(((....))).)))	44.7	-21.8
CGTTCGGAAACGAGAACG ((((((....)))..)))	41.2	-27.9
GCAAAGCGAAAGCCTCGC ((.(.((....)).).))	27.9	-7.59
GATCGAACTGTCGATC ((((((....))))))	49.2	-31.1
GATCTTGTGTAAGATC ((((((....))))))	43.6	-34.6
GTCATCGAAAGATGGGAC ((((((....)))..)))	34.1	-14.4
GCGGCACCGAAAGGTCGC (((..(((....))))))	54.4	-21.1
GATCGGCAGCCGATC ((((((...))))))	55.2	-50.7
GATCTCCGTGGAGATC ((((((....))))))	59.2	-47.9
GCGAGGGCTCGC ((((....))))	51	-25.5
GATCGGCAAACCGATC ((((((....))))))	56.5	-36.1
GTAGGGGCGAAAGCCTAC (((..(((....))))))	37.9	-10.8
GTGGGAGGAAACTCCCAC (((((((....)))))))	67.2	-32.1
GCACAGCGAAAGCTGAGC ((.((((....)))).))	63.4	-17.2
GATCGGCAGTCCGATC ((((((....))))))	56.7	-37.7
GCGATCGTCGC ((((...))))	45.9	-20.2

Sequence	Tm [1] [°C]	folding enthalpy [2] [kcal/mol]
GCGAGCGAAAGCTGCGC ((((((....))).)))	68.9	-21.8
GGAAACGAAAGTTTTTCC ((((((....)))..)))	30.6	-10.8
GGGTATCGAAAGATTCCC (((.(((....))).)))	48.8	-30.6
GAGTGAGGAAACTCGTTC ((..(((....)))..))	27.6	-11.8
GACAGACGAAAGTCCGTC (((.(((....))).)))	47.5	-26
GGCATTCGAAAGAAGGCC (((.(((....))).)))	60.4	-41.7
GCTTCGCGAAAGCGTCGC ((..(((....)))..))	41.4	-15.6
GCGGTAAGCCGC ((((....))))	57.7	-23.3
GATCGAGGGTTCGATC ((((((....))))))	50.9	-36.9
CGTGCGGAAACGCCACG ((((((....))).)))	53.8	-25.4
GGTAACGCGAAAGCGACC (((..(((....))))))	40.9	-14.1
CGCCCGGAAACGGTTGCG ((((((....)))..)))	48.6	-25.5
GAGAACGGAAACATTCTC (((((.(....).)))))	30.1	-23.5
GCGAGGCGAAAGCACCGC (((..((....))..)))	61.8	-22.8
GTCTTCGAAAGAAAGGAC ((((((....)))..)))	26.7	-10.7
GCGGGTGCCCGC ((((....))))	57.4	-30.3
GGTAAAGCGAAAGCTACC (((..(((....))))))	44.8	-19
GCAGGCCGAAAGGCTGC (((.(((....))))))	67.3	-22.2
GGTTGCGGAAACGCAATC (.(((((....))))).)	54.9	-28.9
GATCACCTGTGTGATC ((((((....))))))	57	-37.8
GCGGACCCCCGC ((((....))))	53.3	-34.6
GTCGACGGAAACACCGAC ((((..(....)..))))	31.6	-24.8
GGCTGGGGAAACCCGGTC (.(.(((....))).).)	46.1	-28.5
GGGAGCCGAAAGGCCCC (((.(((....))))))	69	-20.1

Sequence	Tm [1] [°C]	folding enthalpy [2] [kcal/mol]
GCGGTGGGAAACTACCGC (((((.(....).)))))	60.5	-37.5
GTAGGGAAACCTAC (((((....)))))	46.2	-25
GCTGGTCGAAAGACTAGC (((.(((....))).)))	57.6	-43.2
GTTTTGTCGAAAGACAAC (((..(((....))))))	37.5	-12.8
GATCTGCCTACAGATC ((((((....))))))	50.8	-41.8
GGGCTCGAAAGAGAACCC ((((((....)))..)))	45.2	-19.5
GCGACGAGTCGC ((((....))))	60.6	-36.6
GTCAAATCGAAAGATGAC (((..(((....))))))	35.6	-16.1
GAGAAGGCGAAAGCCCTC (((..(((....))))))	37.2	-10.5
GACGTACGAAAGTATGTC (((.(((....))).)))	54.6	-43.4
GCCTACGGAAACGTAAGC ((.((((....)))).))	36.1	-19.8
GCTGGTGGAAACGCTAGC (((.(.(....).).)))	41.2	-26.8
GCCAAGGAAACTTGGC ((((((....))))))	62.9	-38.2
GTTACACGAAAGTGAAAC (((.(((....))).)))	45.3	-23.6
GGCCGCGAAAGCGACGCC ((((((....)))..)))	66.4	-16.9
GCCTGAGGAAACTCGGGC (((.(((....))).)))	57.4	-40.8
GGTCTTGGAAACAGGACC ((((.((....)).))))	49.2	-36.3
GATCTATCTTAGATC ((((((...))))))	41.4	-24.6
GTACGCGAAAGCGGCTAC ((((((....)))..)))	42.1	-10.4
GTCGGGGGAAACCCTGAC (((.(((....))).)))	53.4	-53.6
GAACTACGAAAGTAATTC (((.(((....))).)))	31.5	-17.3
GCGAACGGAAACGCTCGC ((((.((....)).))))	55.7	-41.5
GCAGTGCGAAAGCATAGC ((..(((....)))..))	55.4	-15.8
GCGTCCGAAAGGACTCGC ((((((....)))..)))	51	-12.3

Sequence	Tm [1] [°C]	folding enthalpy [2] [kcal/mol]
GCGGAGCGAAAGCCACGC (((..((....))..)))	58.4	-15.7
GCTGCGCGAAAGCTCAGC ((((.((....)).))))	64.4	-35.4
GATCATCGAATGATC ((((((...))))))	43.6	-25.6
GGCCGTCGAAAGACAGCC (((.(((....))).)))	58.4	-35.1
GATCGGGGAAACCCGATC (((((((....)))))))	69	-42.5
GTCAAAGAAATTTGAC ((((((....))))))	45	-29.1
GCGACACTCGC ((((...))))	53.1	-18.2
GAGATGAAAATCTC (((((....)))))	44	-22.2
GCCAGGGGAAACTCTGGC (((((.(....).)))))	56.1	-40.9
GGATAGAAATATCC (((((....)))))	36	-17.5
GCCCTCGAAAGAGCAGGC ((((((....)))..)))	44.9	-24.8
GGAGACGGAAACGCCTCC ((((.((....)).))))	51.4	-48.4
GCAGTAGGAAACTACCGC ((.((((....)))).))	41	-22.5
TGGAAGAAATTCCA (((((....)))))	30.7	-12.4
GCCGTCTCGAAAGAGGGC (((..(((....))))))	50.6	-24.9
GCGACACGAAAGTGCGC (((.(((....))))))	63.9	-22.7
GTCCTTGCGAAAGCAGAC (((..(((....))))))	32.3	-12.3
GATCGTTGCTACGATC ((((((....))))))	56.3	-35.9
GGACTCGAAAGAGAATCC ((((((....)))..)))	28.8	-12.6
GCGTGGCCACGC ((((....))))	62.8	-43.9
GACTCTGAAAAGAGTC ((((((....))))))	58	-32
